Source: ChEMBL document CHEMBL1275413, “Comparison of antimicrobial resistance profiles among extended-spectrum-beta-lactamase-producing and acquired AmpC beta-lactamase-producing Escherichia coli isolates from Canadian intensive care units” (2008)
≈ marks a conversion by molar mass, not a printed value.

Key:
Format in all cases: functional
Escherichia coli [1] = assay: Antibacterial activity against ESBL-producing Escherichia coli assessed as resistant isolates by broth microdilution method
Method in brief: (§1)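 ICU clinical E. coli isolates, with ESBL or acquired AmpC genotype confirmed (AmpC families by multiplex PCR and sequencing), were stored at −80°C in skim milk and subcultured twice from frozen stock. MICs were determined in triplicate by CLSI broth microdilution. The panel included ampicillin, piperacillin-tazobactam, ceftriaxone, cefepime, cefoxitin, gentamicin, fluoroquinolones, carbapenems, doxycycline, tigecycline and trimethoprim-sulfamethoxazole.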

Escherichia coli [2] = assay: Antibacterial activity against AmpC-producing Escherichia coli assessed as resistant isolates by broth microdilution method; method in brief: as §1
Escherichia coli [3] = assay: Antibacterial activity against ESBL-producing Escherichia coli assessed as sensitive isolates by broth microdilution method
Method in brief: (§2)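 Clinical E. coli isolates from Canadian ICUs (CAN-ICU), one per patient and site, genotypically confirmed ESBL or acquired AmpC producers. AmpC groups (EBC, DHA, FOX, CIT) were typed by multiplex PCR and sequencing. Isolates were stored at −80°C in skim milk and subcultured twice from frozen stock. MICs were determined in triplicate by CLSI broth microdilution.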

Escherichia coli [4] = assay: Antibacterial activity against ESBL-producing Escherichia coli isolate by broth microdilution method; method in brief: as §2
Escherichia coli [5] = assay: Antibacterial activity against AmpC-producing Escherichia coli assessed as sensitive isolates by broth microdilution method; method in brief: as §2
Escherichia coli [6] = assay: Antibacterial activity against AmpC-producing Escherichia coli isolate by broth microdilution method; method in brief: as §2
Escherichia coli [7] = assay: Antibacterial activity against ESBL-producing Escherichia coli assessed as resistant isolates by broth microdilution method in presence of Tazobactam; method in brief: as §1
Escherichia coli [8] = assay: Antibacterial activity against ESBL-producing Escherichia coli assessed as sensitive isolates by broth microdilution method in presence of Tazobactam; method in brief: as §2
Escherichia coli [9] = assay: Antibacterial activity against ESBL-producing Escherichia coli isolate by broth microdilution method in presence of Tazobactam; method in brief: as §2
Escherichia coli [10] = assay: Antibacterial activity against AmpC-producing Escherichia coli assessed as sensitive isolates by broth microdilution method in presence of Tazobactam; method in brief: as §2
Escherichia coli [11] = assay: Antibacterial activity against AmpC-producing Escherichia coli isolate by broth microdilution method in presence of Tazobactam; method in brief: as §2

`C[C@H]1c2cccc(O)c2C(=O)C2=C(O)[C@]3(O)C(=O)C(C(N)=O)=C(O)[C@@H](N(C)C)[C@@H]3[C@@H](O)[C@@H]21.O` [DOXYCYCLINE] showed an Activity (Escherichia coli [1]) of 33.3%, an Activity (Escherichia coli [2]) of 18.5% and an Activity (Escherichia coli [3]) of 61.1%. For the same compound, the MIC50 (Escherichia coli [4]) was 4 µg/mL, the MIC90 (Escherichia coli [4]) was 64 µg/mL and the Activity (Escherichia coli [5]) was 66.7%. For the same compound, the MIC50 (Escherichia coli [6]) was 2 µg/mL and the MIC90 (Escherichia coli [6]) was 64 µg/mL.
`CO/N=C(\C(=O)N[C@@H]1C(=O)N2C(C(=O)O)=C(CSc3nc(=O)c(O)nn3C)CS[C@H]12)c1csc(N)n1` [CEFTRIAXONE] was tested, and the Activity (Escherichia coli [1]) was 83.3%, the Activity (Escherichia coli [2]) was 11.1% and the Activity (Escherichia coli [3]) was 5.6%. For the same compound, the MIC50 (Escherichia coli [4]) was 128 µg/mL (≈ 231 µM), the MIC90 (Escherichia coli [4]) was > 256 µg/mL and the Activity (Escherichia coli [5]) was 44.4%. For the same compound, the MIC50 (Escherichia coli [6]) was 16 µg/mL (≈ 28.9 µM) and the MIC90 (Escherichia coli [6]) was 64 µg/mL (≈ 115 µM).
`CC1(C)S[C@@H]2[C@H](NC(=O)[C@H](N)c3ccccc3)C(=O)N2[C@H]1C(=O)O` [AMPICILLIN] was tested, and the Activity (Escherichia coli [1]) was 100%, the Activity (Escherichia coli [2]) was 100% and the MIC (Escherichia coli [4]) was > 256 µg/mL. The MIC50 (Escherichia coli [4]) was > 256 µg/mL, the MIC90 (Escherichia coli [4]) was > 256 µg/mL and the MIC (Escherichia coli [6]) was > 256 µg/mL. For the same compound, the MIC50 (Escherichia coli [6]) was > 256 µg/mL and the MIC90 (Escherichia coli [6]) was > 256 µg/mL.
With `C[C@@H](O)[C@H]1C(=O)N2C(C(=O)O)=C(S[C@@H]3CN[C@H](C(=O)N(C)C)C3)[C@H](C)[C@H]12` [MEROPENEM] the Activity (Escherichia coli [3]) was 100%, the MIC (Escherichia coli [4]) was ≤ 0.12 µg/mL and the MIC50 (Escherichia coli [4]) was ≤ 0.12 µg/mL. The MIC90 (Escherichia coli [4]) was ≤ 0.12 µg/mL, the Activity (Escherichia coli [5]) was 100% and the MIC (Escherichia coli [6]) was ≤ 0.12 µg/mL. The MIC50 (Escherichia coli [6]) was ≤ 0.12 µg/mL and the MIC90 (Escherichia coli [6]) was ≤ 0.12 µg/mL.
Compound `CO[C@@]1(NC(=O)Cc2cccs2)C(=O)N2C(C(=O)O)=C(COC(N)=O)CS[C@@H]21` [CEFOXITIN] has an Activity (Escherichia coli [1]) of 16.7%, an Activity (Escherichia coli [2]) of 100% and an Activity (Escherichia coli [3]) of 61.1%. For the same compound, the MIC50 (Escherichia coli [4]) was 8 µg/mL (≈ 18.7 µM), the MIC90 (Escherichia coli [4]) was 32 µg/mL (≈ 74.9 µM) and the MIC50 (Escherichia coli [6]) was 256 µg/mL (≈ 599 µM). The MIC90 (Escherichia coli [6]) was > 256 µg/mL.
Work on `C[C@H]1COc2c(N3CCN(C)CC3)c(F)cc3c(=O)c(C(=O)O)cn1c23.C[C@H]1COc2c(N3CCN(C)CC3)c(F)cc3c(=O)c(C(=O)O)cn1c23.O` [LEVOFLOXACIN] yielded an Activity (Escherichia coli [1]) of 83.3%, an Activity (Escherichia coli [2]) of 26.6% and an Activity (Escherichia coli [3]) of 16.7%. For the same compound, the MIC50 (Escherichia coli [4]) was 16 µg/mL, the MIC90 (Escherichia coli [4]) was 32 µg/mL and the Activity (Escherichia coli [5]) was 88.9%. The MIC50 (Escherichia coli [6]) was ≤ 0.06 µg/mL and the MIC90 (Escherichia coli [6]) was 16 µg/mL.
`CO/N=C(\C(=O)N[C@@H]1C(=O)N2C(C(=O)[O-])=C(C[N+]3(C)CCCC3)CS[C@H]12)c1csc(N)n1` [CEFEPIME] gave an Activity (Escherichia coli [1]) of 11.1%, an Activity (Escherichia coli [3]) of 50% and an MIC50 (Escherichia coli [4]) of 8 µg/mL (≈ 16.6 µM). For the same compound, the MIC90 (Escherichia coli [4]) was 32 µg/mL (≈ 66.6 µM), the Activity (Escherichia coli [5]) was 100% and the MIC (Escherichia coli [6]) was ≤ 1 µg/mL. For the same compound, the MIC50 (Escherichia coli [6]) was ≤ 1 µg/mL and the MIC90 (Escherichia coli [6]) was ≤ 1 µg/mL.
In the case of `O=C(O)c1cn(C2CC2)c2cc(N3CCNCC3)c(F)cc2c1=O` [CIPROFLOXACIN], the Activity (Escherichia coli [1]) is reported as 83.3%, the Activity (Escherichia coli [2]) is reported as 11.1% and the Activity (Escherichia coli [3]) is reported as 16.7%. The MIC50 (Escherichia coli [4]) was > 16 µg/mL, the MIC90 (Escherichia coli [4]) was > 16 µg/mL and the Activity (Escherichia coli [5]) was 85.2%. For the same compound, the MIC50 (Escherichia coli [6]) was ≤ 0.06 µg/mL and the MIC90 (Escherichia coli [6]) was > 16 µg/mL.
GENTAMICIN was tested, and the Activity (Escherichia coli [1]) was 27.8%, the Activity (Escherichia coli [2]) was 3.7% and the Activity (Escherichia coli [3]) was 66.7%. The MIC50 (Escherichia coli [4]) was 1 µg/mL, the MIC90 (Escherichia coli [4]) was 16 µg/mL and the Activity (Escherichia coli [5]) was 88.9%. For the same compound, the MIC50 (Escherichia coli [6]) was < 0.25 µg/mL and the MIC90 (Escherichia coli [6]) was 8 µg/mL.
For `C[C@@H](O)[C@H]1C(=O)N2C(C(=O)O)=C(S[C@@H]3CN[C@H](C(=O)Nc4cccc(C(=O)O)c4)C3)[C@H](C)[C@H]12` [ERTAPENEM], the Activity (Escherichia coli [3]) was 100%, the MIC50 (Escherichia coli [4]) was 0.12 µg/mL (≈ 0.252 µM) and the MIC90 (Escherichia coli [4]) was 0.25 µg/mL (≈ 0.526 µM). The Activity (Escherichia coli [5]) was 100%, the MIC50 (Escherichia coli [6]) was 0.12 µg/mL (≈ 0.252 µM) and the MIC90 (Escherichia coli [6]) was 0.5 µg/mL (≈ 1.05 µM).
For `CN(C)c1cc(NC(=O)CNC(C)(C)C)c(O)c2c1C[C@H]1C[C@H]3[C@H](N(C)C)C(O)=C(C(N)=O)C(=O)[C@@]3(O)C(O)=C1C2=O` [TIGECYCLINE], the Activity (Escherichia coli [3]) was 100%, the MIC50 (Escherichia coli [4]) was 0.5 µg/mL (≈ 0.854 µM) and the MIC90 (Escherichia coli [4]) was 1 µg/mL (≈ 1.71 µM). For the same compound, the Activity (Escherichia coli [5]) was 100%, the MIC50 (Escherichia coli [6]) was 0.25 µg/mL (≈ 0.427 µM) and the MIC90 (Escherichia coli [6]) was 0.5 µg/mL (≈ 0.854 µM).
Work on `CCN1CCN(C(=O)N[C@@H](C(=O)N[C@@H]2C(=O)N3[C@@H]2SC(C)(C)[C@@H]3C(=O)O)c2ccccc2)C(=O)C1=O` [PIPERACILLIN] yielded an Activity (Escherichia coli [7]) of 5.6%, an Activity (Escherichia coli [8]) of 94.4% and an MIC50 (Escherichia coli [9]) of 2 µg/mL. It also gave an MIC90 (Escherichia coli [9]) of 8 µg/mL, an Activity (Escherichia coli [10]) of 100% and an MIC50 (Escherichia coli [11]) of 2 µg/mL. For the same compound, the MIC90 (Escherichia coli [11]) was 8 µg/mL.
